The source made the active and inactive calls. The calls are words filed in the database; no cut-off is given here.
Key:
MCF7 [1] = assay: Cell cycle arrest in human MCF7 cells assessed as accumulation at S phase at 0.6 uM after 4 hrs by propidium iodide staining based flow cytometric method (reference value: 29.55 to 32.22%); assay type: functional
MCF7 [2] = assay: Induction of apoptosis in human MCF7 cells assessed as necrotic cells at 12 uM after 24 hrs by Annexin-V-FITC/propidium iodide staining based flow cytometric method (reference value: 2.35 to 2.49%); assay type: functional
MCF7 [3] = assay: Upregulation of CDK1 expression in human MCF7 cells at 0.5 to 2 uM after 24 hrs by Western blot analysis; assay type: functional, cell-based
L02 = assay: Cytotoxicity against human L02 cells after 24 hrs by MTT assay; assay type: cell-based; conditions: L02, 24 h
Outline: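 Normal human liver L02 cells were tested at multiple concentrations in an MTT assay. Output is the median cytotoxic concentration (CC50).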

MCF7 [4] = assay: Cell cycle arrest in human MCF7 cells assessed as accumulation at G2/M phase at 0.6 uM after 16 hrs by propidium iodide staining based flow cytometric method (reference value: 7.59 to 9.58%); assay type: functional
MCF7 [5] = assay: Cell cycle arrest in human MCF7 cells assessed as accumulation at S phase at 0.6 uM after 8 hrs by propidium iodide staining based flow cytometric method (reference value: 29.55 to 32.22%); assay type: functional
A549 = assay: Cytotoxicity against human A549 cells after 24 hrs by MTT assay; assay type: functional, cell-based; conditions: A549, 24 h
Outline: (§1)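 In vitro antiproliferative screen by MTT assay against human MCF-7 breast, HeLa cervical, A549 lung adenocarcinoma and HepG-2 hepatoma cells. Output is the IC50.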

MCF7 [6] = assay: Induction of apoptosis in human MCF7 cells assessed as necrotic cells at 4 uM after 24 hrs by Annexin-V-FITC/propidium iodide staining based flow cytometric method (reference value: 2.35 to 2.49%); assay type: functional
MCF7 [7] = assay: Induction of apoptosis in human MCF7 cells assessed as early apoptotic cells at 4 uM after 24 hrs by Annexin-V-FITC/propidium iodide staining based flow cytometric method (reference value: 2.36 to 2.86%); assay type: functional
MCF7 [8] = assay: Cell cycle arrest in human MCF7 cells assessed as accumulation at G2/M phase at 0.6 uM after 4 hrs by propidium iodide staining based flow cytometric method (reference value: 7.59 to 9.58%); assay type: functional
MCF7 [9] = assay: Cell cycle arrest in human MCF7 cells assessed as accumulation at G1 phase at 0.6 uM after 16 hrs by propidium iodide staining based flow cytometric method (reference value: 60.19 to 60.87%); assay type: functional
MCF7 [10] = assay: Cell cycle arrest in human MCF7 cells assessed as accumulation at G2/M phase at 0.9 uM after 12 hrs by propidium iodide staining based flow cytometric method (reference value: 5.43 to 13.68%); assay type: functional
MCF7 [11] = assay: Induction of apoptosis in human MCF7 cells assessed as viable cells at 8 uM after 24 hrs by Annexin-V-FITC/propidium iodide staining based flow cytometric method (reference value: 91.6 to 92.7%); assay type: functional; conditions: MCF7, 24 h, read-out: Activity
MCF7 [12] = assay: Induction of apoptosis in human MCF7 cells assessed as viable cells at 4 uM after 24 hrs by Annexin-V-FITC/propidium iodide staining based flow cytometric method (reference value: 91.6 to 92.7%); assay type: functional; conditions: MCF7, 24 h, read-out: Activity
HeLa = assay: Cytotoxicity against human HeLa cells after 24 hrs by MTT assay; assay type: functional, cell-based; outline: as §1
MCF7 [13] = assay: Induction of apoptosis in human MCF7 cells assessed as necrotic cells at 2 uM after 24 hrs by Annexin-V-FITC/propidium iodide staining based flow cytometric method (reference value: 2.35 to 2.49%); assay type: functional
MCF7 [14] = assay: Cell cycle arrest in human MCF7 cells assessed as accumulation at G2/M phase at 0.6 uM after 12 hrs by propidium iodide staining based flow cytometric method (reference value: 5.43 to 13.68%); assay type: functional
MCF7 [15] = assay: Induction of apoptosis in human MCF7 cells assessed as late apoptotic cells at 8 uM after 24 hrs by Annexin-V-FITC/propidium iodide staining based flow cytometric method (reference value: 2 to 3.7%); assay type: functional
MCF7 [16] = assay: Down regulation of cyclin A expression in human MCF7 cells at 0.5 to 2 uM after 24 hrs by Western blot analysis; assay type: functional, cell-based
MCF7 [17] = assay: Cell cycle arrest in human MCF7 cells assessed as accumulation at G2/M phase at 0.3 uM after 12 hrs by propidium iodide staining based flow cytometric method (reference value: 5.43 to 13.68%); assay type: functional
MCF7 [18] = assay: Induction of apoptosis in human MCF7 cells assessed as early apoptotic cells at 12 uM after 24 hrs by Annexin-V-FITC/propidium iodide staining based flow cytometric method (reference value: 2.36 to 2.86%); assay type: functional
MCF7 [19] = assay: Cell cycle arrest in human MCF7 cells assessed as accumulation at G1 phase at 0.3 uM after 12 hrs by propidium iodide staining based flow cytometric method (reference value: 58.69 to 62.23%); assay type: functional
MCF7 [20] = assay: Induction of apoptosis in human MCF7 cells assessed as viable cells at 2 uM after 24 hrs by Annexin-V-FITC/propidium iodide staining based flow cytometric method (reference value: 91.6 to 92.7%); assay type: functional; conditions: MCF7, 24 h, read-out: Activity
MCF7 [21] = assay: Induction of apoptosis in human MCF7 cells assessed as viable cells at 12 uM after 24 hrs by Annexin-V-FITC/propidium iodide staining based flow cytometric method (reference value: 91.6 to 92.7%); assay type: functional; conditions: MCF7, 24 h, read-out: Activity
MCF7 [22] = assay: Induction of apoptosis in human MCF7 cells assessed as early apoptotic cells at 2 uM after 24 hrs by Annexin-V-FITC/propidium iodide staining based flow cytometric method (reference value: 2.36 to 2.86%); assay type: functional
MCF7 [23] = assay: Induction of apoptosis in human MCF7 cells assessed as late apoptotic cells at 4 uM after 24 hrs by Annexin-V-FITC/propidium iodide staining based flow cytometric method (reference value: 2 to 3.7%); assay type: functional
MCF7 [24] = assay: Cell cycle arrest in human MCF7 cells assessed as accumulation at S phase at 0.9 uM after 12 hrs by propidium iodide staining based flow cytometric method (reference value: 27.63 to 32.34%); assay type: functional
MCF7 [25] = assay: Cell cycle arrest in human MCF7 cells assessed as accumulation at G1 phase at 0.6 uM after 12 hrs by propidium iodide staining based flow cytometric method (reference value: 58.69 to 62.23%); assay type: functional
MCF7 [26] = assay: Cell cycle arrest in human MCF7 cells assessed as accumulation at G1 phase at 0.9 uM after 12 hrs by propidium iodide staining based flow cytometric method (reference value: 58.69 to 62.23%); assay type: functional
MCF7 [27] = assay: Cell cycle arrest in human MCF7 cells assessed as accumulation at G2/M phase at 0.6 uM after 8 hrs by propidium iodide staining based flow cytometric method (reference value: 7.59 to 9.58%); assay type: functional
MCF7 [28] = assay: Cell cycle arrest in human MCF7 cells assessed as accumulation at S phase at 0.3 uM after 12 hrs by propidium iodide staining based flow cytometric method (reference value: 27.63 to 32.34%); assay type: functional
MCF7 [29] = assay: Cell cycle arrest in human MCF7 cells assessed as accumulation at S phase at 0.6 uM after 16 hrs by propidium iodide staining based flow cytometric method (reference value: 29.55 to 32.22%); assay type: functional
Homo sapiens = species on record: Homo sapiens; assay: Induction of tubulin depolymerization in human MCF7 cells at 0.5 to 1 uM after 12 hrs by DAPI staining based confocal microscopic analysis; assay type: cell-based

COc1cc([C@@H]2c3cc4c(cc3[C@H](OC(=O)CN3CCN(c5ccc(Cl)c(Cl)c5)CC3)[C@H]3COC(=O)[C@H]23)OCO4)cc(OC)c1OC
Activity (MCF7 [1]): 23.99%
Activity (MCF7 [2]): 6.91%
Activity (MCF7 [3]): Active
IC50 (L02): > 100 µM
Activity (MCF7 [4]): 85.57%
Activity (MCF7 [5]): 26.13%
IC50 (A549): 6.32 µM
Activity (MCF7 [6]): 5.64%
Activity (MCF7 [7]): 11.4%
Activity (MCF7 [8]): 29.43%
Activity (MCF7 [9]): 8.51%
Activity (MCF7 [10]): 81.03%
viability at 8 µM (MCF7 [11]): 67.9%
viability at 4 µM (MCF7 [12]): 72.4%
IC50 (HeLa): 5.1 µM
Activity (MCF7 [13]): 2.61%
Activity (MCF7 [14]): 60.98 - 69.25%
Activity (MCF7 [15]): 14%
Activity (MCF7 [16]): Active
Activity (MCF7 [17]): 37.72%
Activity (MCF7 [18]): 17.5%
Activity (MCF7 [19]): 38.07%
viability at 2 µM (MCF7 [20]): 81.2%
viability at 12 µM (MCF7 [21]): 55.2%
Activity (MCF7 [22]): 10.1%
Activity (MCF7 [23]): 10.5%
Activity (MCF7 [24]): 10.65%
Activity (MCF7 [25]): 18.24 - 26.54%
Activity (MCF7 [26]): 8.32%
Activity (MCF7 [27]): 44.13%
Activity (MCF7 [28]): 24.21%
Activity (MCF7 [29]): 5.92%
Activity (Homo sapiens): Active
